OXTR potentiator: human OXTR potentiators, primary screen, fluorescence, CHO-OTR cells, Fluo-8 calcium | Oxytocin receptor (Homo sapiens), P30559 | Fluo-8 calcium fluorescence, potentiator mode; 0% = oxytocin EC15, 100% = EC100 | activation, % at 3 µM | 320,000 tested, 0.061% active | AID 2445, 2010;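 active means activation above that plate's cutoff, the mean activation of tested compounds plus 3 SD, cut at about 6.6% in these data, passing the limit was not always enough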;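 further: 100% uses oxytocin at 75 nM as the full agonist control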
Target sequence (P30559 whole entry, looked up): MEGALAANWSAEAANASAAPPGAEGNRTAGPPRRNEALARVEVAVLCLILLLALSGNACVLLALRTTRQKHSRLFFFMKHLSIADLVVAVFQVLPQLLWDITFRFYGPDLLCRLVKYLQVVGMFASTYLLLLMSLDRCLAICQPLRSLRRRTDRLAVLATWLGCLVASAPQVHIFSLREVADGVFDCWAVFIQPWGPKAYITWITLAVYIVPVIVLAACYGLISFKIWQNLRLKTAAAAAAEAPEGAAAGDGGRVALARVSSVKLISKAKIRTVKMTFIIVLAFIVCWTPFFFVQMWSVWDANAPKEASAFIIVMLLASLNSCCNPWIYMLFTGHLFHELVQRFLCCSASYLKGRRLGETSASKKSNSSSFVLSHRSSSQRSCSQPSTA
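Assay system: CHO cell line stably expressing human OTR | Also added: Oxytocin at about EC15, sub-maximal agonist stimulus | Times: Compound 6 min at room temperature before oxytocin, 100 s read | Measured by: Fluo-8 intracellular calcium fluorescence, ex 470-495, em 515-575 nm | Controls: EC15 oxytocin alone as 0%, 75 nM oxytocin as 100%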
TAAR1 agonist: human TAAR1 agonists, primary screen, Fluo-8 calcium fluorescence, CHO RD-HGA16 cells | Trace amine-associated receptor 1 (Homo sapiens), Q96RJ0 | AID 624467, 2012 | vehicle wells 0%, saturating PEA agonist 100% | 360,000 tested, 0.99% active | activation, % at 3 µM;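 active means activation above the mean activation of all test compounds in the run plus 3 SD, cut at about 38% in these data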
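System: CHO-derived RD-HGA16 cells with stable Gα16 and human TAAR1 / Times: 17-24 h plating, Fluo-8 75 min 37 °C, 30 min RT / Technique: calcium-sensitive Fluo-8 signal, excitation 470-495, emission 515-575 nm / Measure: % activation relative to PEA EC100 response / Benchmarks: DMSO and PEA EC100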
V1aR counter: agonists of human V1a receptor, primary screen, counter-screen for OXTR agonist project, fluorescence, CHO-V1R cells. Vasopressin V1a receptor (Homo sapiens), P37288. Fluo-8 calcium fluorescence, agonist mode; 0% DMSO, 100% 3 nM vasopressin. activation, % at 3 µM. 320,000 tested, 0.25% active. AID 2797, 2010;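 active means activation above the mean activation of all tested compounds plus 3 SD, per screening run, cut at about 20% in these data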;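 further: signal is peak over basal fluorescence ratio across a 100 second FLIPR read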
TAAR1 antagonist: human TAAR1 antagonists, primary screen, Fluo-8 calcium fluorescence, CHO RD-HGA16 cells. Trace amine-associated receptor 1 (Homo sapiens), Q96RJ0. antagonist. inhibition, % at 3 µM. 360,000 tested, 1.5% active. AID 624466, 2012;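 active means inhibition above a per-plate cutoff, the mean inhibition of test compounds on that plate plus 3 SD, cut at about 49% in these data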;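 further: 0% = DMSO plus EC80 beta-PEA response and 100% = DMSO alone without agonist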
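Test system – hTAAR1-expressing CHO RD-HGA16 cells, Gα16-coupled · Reagent – β-PEA at EC80 concentration, post-compound challenge · Compound dosing – 3 µM, single point · Timing – 140 s kinetic read after compound, 140 s after agonist · Detection – Fluo-8 intracellular calcium dye fluorescence, real-time kinetic reads · Control set – DMSO and EC80 PEA controls · Repeats – n of 1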
OXTR agonist: human OXTR agonists, primary screen, fluorescence, CHO-OTR cells, Fluo-8 calcium. Oxytocin receptor (Homo sapiens), P30559. Fluo-8 calcium fluorescence; normalized: DMSO 0%, oxytocin 100%. activation, % at 3 µM. 320,000 tested, 0.32% active. AID 2435, 2010;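 active means activation above the mean of all tested compounds plus 3 SD, cutoff set per screening run, cut at about 20% in these data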;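 further: peak over basal fluorescence ratio from a 100 s FLIPR kinetic read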
V1R ag confirm: V1a receptor agonists, calcium signal, confirmation, Fluo-8 calcium fluorescence, CHO-V1R cells. activation, % at 3 µM. shares compounds with V1aR counter. agonist. 180 tested, 20% active;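 active means average activation exceeds primary screen hit cutoff, cut at about 21% in these data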;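 further: peak over basal fluorescence ratio during a 100 s FLIPR read; 0% = DMSO only wells and 100% = 3 nM vasopressin wells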
OXTR counter: human OXTR agonists, counter-screen for V1R agonist project, fluorescence, CHO-OTR cells, triplicate; AID 434969, 2010; Fluo-8 calcium fluorescence; shares compounds with V1aR counter; activation, % at 3 µM; 180 tested, 10% active;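 active means mean activation over three repeats above the cutoff from the earlier oxytocin receptor agonist screen, cut at about 20% in these data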;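 further: peak over minimum fluorescence ratio within a 100 second FLIPR read; 0% = DMSO only wells and 100% = oxytocin high control wells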
Active calls of the source: *; x = not tested or not shown. The list is not random: actives were taken first. Their share in the collection is about 2.3%.

SMILES	OXTR potentiator	TAAR1 agonist	V1aR counter	TAAR1 antagonist	OXTR agonist	V1R ag confirm	OXTR counter
Cc1ccc(CNC(=O)c2cccc3c2C(=O)c2ccc(N4CCCCC4)cc2S3(=O)=O)cc1	-5	47*	22*	71*	14	19	10
COc1ccccc1N(CC(=O)NCCSCc1ccccc1)S(C)(=O)=O	-6	9	1	-14	0	x	x
Cc1ccc2[nH]c(C(=O)N/N=C/c3ccccc3O)c(C)c2c1	-16	7	22*	1	5	1	0
CN(Cc1ccccc1)C(=O)c1[nH]cnc1C(=O)NCc1ccc(CNC(=O)OC(C)(C)C)cc1	-6	11	4	41	5	x	x
CC(C)(C)N=C1C([N+](=O)[O-])=CC=C2C1=NC1(CCCCC1)N2O	7	0	-2	-17	-2	x	x
COc1ccc(/C=C/CN2CCC(CO)(Cc3ccccc3Cl)CC2)cc1	-25	26	28*	-13	13	3	9
CCOC(=O)c1c(NC(=O)CSc2nc3ccc(C)cc3[nH]2)sc2c1CC(C)(C)NC2(C)C	-14	18	22*	-7	15	2	9
COc1ccc(OC)c(C2=NS(=O)(=O)N(C)C(C(=O)NCc3cccs3)=C2)c1	-9	43*	22*	26	16	11	25*
COC(=O)c1ccccc1NC(=O)C(C)n1nc(C)c2c(C)n(-c3ccccc3)nc2c1=O (centres undefined)	-10	2	23*	-10	1	0	-1
COc1cccc(COC(=O)C2CCN(S(=O)(=O)c3ccc(C)cc3)CC2)c1OC	-14	1	2	-22	0	x	x
COc1cc(/C=C2\SC(=O)N(CC(=O)Nc3ccccc3F)C2=O)cc(Cl)c1O	-15	36	22*	8	17	67*	60*
Nc1c(C(=O)Nc2nccs2)sc2nc(-c3cccs3)cc(C(F)(F)F)c12	-18	30	34*	31	19	24*	34*
COc1cccc(N2CCN(c3ccc(S(=O)(=O)N4CCN(C)CC4)cc3[N+](=O)[O-])CC2)c1	-8	11	21*	10	15	7	6
Nc1nccc(N2CCCCC2)n1	x	1	x	9	x	x	x
O=C1CCC(C(=O)O)N1 (centres undefined)	-2	5	0	2	0	x	x
CCc1ccc(NC(=O)N(CCCN2CCOCC2)C(C)c2cc3cccc(OC)c3o2)cc1 (centres undefined)	4	0	22*	-30	-2	0	-1
C/C=C(\C)CN1CCC(Oc2cc(C(=O)NC3CC3)ccc2OC)CC1	2	0	0	-22	0	x	x
ONC(=Nc1ccccc1Cl)c1ccccc1Cl	-10	1	20*	-22	3	1	2
Cc1ccc(-c2nc3c4ccccc4ccn3c2Cc2cccc(F)c2)cc1	x	3	x	-9	x	x	x
CC1(C)CC(=O)C(C(C2=C(O)CC(C)(C)CC2=O)c2ccc(Cl)c([N+](=O)[O-])c2)C(=O)C1 (centres undefined)	-6	1	48*	-3	8	16	10
Cc1n[nH]c(=O)nc1NCc1ccccc1	-5	5	0	8	1	x	x
COC(=O)C1=C(C)N(Cc2ccc(C(F)(F)F)cc2)C(=NCC2CC2)NC1c1cccc(Cl)c1 (centres undefined)	x	25	x	39	x	x	x
Oc1ccc(Br)cc1C=Nc1ccc2c3c(cccc13)CC2	-8	5	24*	2	12	0	-1
CCOC(=O)c1c(C)[nH]c(C(=O)COC(=O)/C=C/c2ccc(OC(F)F)cc2)c1C	-2	0	0	-3	0	x	x
CC(Oc1ccc2ccc(=O)oc2c1)C(=O)N1CCOCC1 (centres undefined)	0	2	21*	-18	0	0	0
SMILES	OXTR potentiator	TAAR1 agonist	V1aR counter	TAAR1 antagonist	OXTR agonist	V1R ag confirm	OXTR counter
Cn1c(NCc2ccccc2F)nc2cc(-c3cccc(Cl)c3)sc2c1=O	x	1	x	-8	x	x	x
CNC(=O)c1[nH]cnc1C(=O)Nc1ccccn1	-1	5	43*	-6	3	1	0
Cc1ccc(NC(=O)Nc2c(C)n(C)n(-c3ccccc3)c2=O)cc1	-6	1	21*	-10	1	0	0
c1ccc(Nc2ccccc2Nc2ccccn2)nc1	-5	5	49*	-11	10	0	-1
CSc1ccc(/C=C2\C(=N)N3N=C(CC(=O)N4CCCCC4)SC3=NC2=O)cc1	-6	4	2	-10	1	x	x
Nc1nonc1-n1nnc(C(=O)N/N=C/c2cccnc2)c1CSc1ccc(Cl)cc1	-8	20	21*	56*	15	3	5
O=C(Nc1cccc(Cl)c1)Nc1ccc2nccnc2c1	-15	47*	23*	58*	14	10	10
CCC1CN(C(=O)N2CCC(C(=O)NCc3ccccc3OC)CC2)c2ccccc2O1 (centres undefined)	-10	14	7	36	6	x	x
CN(C)CCCN(C(=O)c1ccc(S(=O)(=O)N2CCc3ccccc32)cc1)c1nc2c(Cl)cccc2s1	-7	34	1	20	1	x	x
O=[N+]([O-])c1cc([N+](=O)[O-])c(Oc2cc(F)cc(F)c2)cc1NN1CCCCC1	5	14	-1	-13	0	x	x
O=C(CNC(=O)c1ccc(Br)cc1)N/N=C/c1cccnc1	-3	2	2	-13	0	x	x
